Assay outcomes deposited in PubChem BioAssay by several laboratories.
Only some compounds are listed: those with a hit (about 2.6% of all), similar ones and a draw of the others.
CHT PAM – human CHT allosteric activation. Q9GZV3. 310,000 compounds, 0.49% hits. AID 488977. CHT-expressing cells, membrane potential dye, choline EC20; stronger effect = higher value; LV-AA mutant CHT in HEK293 cells. B-score at 10 µM;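 active = initial fluorescence not abnormally high and integrated response B-score, plate-corrected, over 3 SD above library mean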
CHT inh – human CHT choline transport inhibition; Q9GZV3; CHT-expressing cells, membrane potential dye, choline response; stronger effect = lower value; B-score at 10 µM; 310,000 compounds, 0.86% hits; AID 488975;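 active = B-score over 3 SD under the library average, and starting fluorescence ratio not unusually high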;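 also: choline stimulus applied at its EC90 after an EC20 pre-addition; B-score computed on integrated fluorescence ratio after choline addition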
Cl transport mod – modulates chloride dependent transport by human KCC2; B-score of Tl+ flux slope (higher = more flux/activation; lower = inhibition) at 10 µM; KCC2 cells, thallium flux FluoZin-2 fluorescence; 190,000 compounds, 2.2% hits;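 active = thallium flux slope and its plate-corrected score both differing from the plate sample mean at a set confidence after two filtering rounds, in either direction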;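 also: slope of fluorescence scaled to starting intensity during 10 to 20 s after thallium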
Target sequence (Q9H2X9 whole entry, looked up): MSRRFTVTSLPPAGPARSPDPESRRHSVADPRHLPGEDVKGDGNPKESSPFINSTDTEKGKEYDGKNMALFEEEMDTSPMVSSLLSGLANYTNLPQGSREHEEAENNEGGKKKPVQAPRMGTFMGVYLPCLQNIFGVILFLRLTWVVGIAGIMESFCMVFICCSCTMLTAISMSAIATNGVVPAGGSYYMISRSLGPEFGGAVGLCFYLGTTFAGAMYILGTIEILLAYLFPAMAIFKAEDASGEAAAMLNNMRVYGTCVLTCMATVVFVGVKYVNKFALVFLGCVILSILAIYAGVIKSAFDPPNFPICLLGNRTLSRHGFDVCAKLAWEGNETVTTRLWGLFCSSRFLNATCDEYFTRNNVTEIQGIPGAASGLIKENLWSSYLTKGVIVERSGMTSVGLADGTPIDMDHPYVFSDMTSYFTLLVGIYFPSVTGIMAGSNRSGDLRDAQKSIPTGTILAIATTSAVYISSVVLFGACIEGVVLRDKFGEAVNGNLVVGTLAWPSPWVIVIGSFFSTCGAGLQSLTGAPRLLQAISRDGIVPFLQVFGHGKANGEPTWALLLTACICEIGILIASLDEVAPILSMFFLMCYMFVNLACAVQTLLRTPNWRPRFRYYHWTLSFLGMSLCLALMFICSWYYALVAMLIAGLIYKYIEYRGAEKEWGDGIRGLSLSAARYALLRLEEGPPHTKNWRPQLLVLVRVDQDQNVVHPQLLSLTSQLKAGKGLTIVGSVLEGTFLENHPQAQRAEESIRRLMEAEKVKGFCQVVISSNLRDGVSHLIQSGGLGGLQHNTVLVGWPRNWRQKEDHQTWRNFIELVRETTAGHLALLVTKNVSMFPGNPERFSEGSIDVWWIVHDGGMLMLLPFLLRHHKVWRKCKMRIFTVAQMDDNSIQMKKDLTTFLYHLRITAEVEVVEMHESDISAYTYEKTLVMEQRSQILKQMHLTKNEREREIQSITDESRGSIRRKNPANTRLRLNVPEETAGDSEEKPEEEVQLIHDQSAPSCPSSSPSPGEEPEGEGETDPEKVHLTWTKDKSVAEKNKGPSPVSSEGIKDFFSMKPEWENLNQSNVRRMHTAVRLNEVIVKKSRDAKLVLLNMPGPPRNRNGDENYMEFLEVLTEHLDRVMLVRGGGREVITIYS
Rad51 HR inh – blocks human Rad51 in homologous recombination; Q06609; hRad51 DNA strand exchange, fluorescence dequenching; inhibition, % at 10 µM; 200,000 compounds, 0.085% hits;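 active = inhibition above 40% at the single screening dose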;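 also: 0% = DMSO control wells and 100% = blanks with heterologous ssDNA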
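material = hRad51 filaments on single-stranded DNA | timing = filaments 15 min 37 °C, then compound 30 min | signal = FRET fluorescence dequenching, excitation 485 nm, emission 520 nm | benchmarks = control wells and blank wells on each plate | evaluation = percent inhibition relative to plate controls and blanks | compound = 10 µM final, single point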
KCC2 sec1 – confirmation of human KCC2 transport modulators | shares compounds with Cl transport mod | HEK293-KCC2, thallium flux, FluoZin2 fluorescence; stronger effect = higher value | normalised thallium flux (F/F0 slope) at 10 µM | 3,700 compounds, 15% hits;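 active = thallium flux slope above the same plate's solvent-only control mean plus 3 SD; inconclusive = the two replicate wells disagree; inactive = no significant difference from solvent-only control wells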
KCC2 bumet counter – thallium flux persisting under bumetanide in KCC2 cells, counter-screen secondary assay. shares compounds with Cl transport mod. HEK293-KCC2 + bumetanide/ouabain, thallium flux FluoZin2; stronger effect = higher value. normalized thallium flux at 10 µM. 3,700 compounds, 49% hits. AID 1714;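 active = thallium entry rate above the same plate's blocked-transporter control wells by more than 3 SD; inconclusive = the two repeat wells disagree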;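 also: raw slope of fluorescence over initial fluorescence between 10 and 20 s after thallium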
KCC2 secondary2 – KCC2 (human) modulation, second secondary assay | 3,700 compounds, 23% hits | shares compounds with Cl transport mod | normalized thallium flux at 10 µM | HEK293-KCC2, thallium flux FluoZin2 fluorescence; actives lie on both sides; F/F0 rise rate, 10–20 s post-thallium;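 active = thallium flux slope more than 3 SD above or below the plate's solvent-only control mean, mostly below; inconclusive = the two repeat wells disagreed; inactive = no significant shift from solvent-only controls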;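 also: raw slope with 0.1% DMSO as baseline and bumetanide as block control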
HEK counter1 – acts in parental HEK cells, KCC2 counter-screen. shares compounds with Cl transport mod. HEK293 parental cells, thallium flux FluoZin2, ouabain; baseline-ratio fluorescence slope, 10–20 s after thallium. thallium flux rate (normalised fluorescence) at 10 µM. 3,700 compounds, 46% hits;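 active = thallium flux rate significantly above the same plate's solvent-only control wells, beyond their mean plus 3 SD; inconclusive = the two replicate wells gave conflicting results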
KCC2 retest ouab – modulates human KCC2 on retest with ouabain; shares compounds with Cl transport mod; HEK293-KCC2, thallium flux FluoZin2 fluorescence; bidirectional: low = inhibitor, high = activator; raw Tl+ flux slope (below DMSO = inhibition, above = activation) at 10 µM; 3,700 compounds, 48% hits; AID 1717;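 active = thallium flux slope beyond 3 SD from same-plate DMSO control mean in most replicates, usually higher, sometimes lower; inconclusive = repeat tests gave conflicting results; inactive = no significant difference from controls in most replicates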;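 also: slope of initial-normalized fluorescence between seconds 10 and 20 after thallium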
HEK counter2 – counter-screen for KCC2 modulators: effect in parental HEK293 cells; shares compounds with Cl transport mod; thallium flux FluoZin-2 fluorescence slope; thallium flux slope at 10 µM; 3,700 compounds, 33% hits; AID 1718;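 active = thallium flux slope above the same plate's solvent-control mean plus 3 SD in both duplicate wells; inconclusive = duplicate wells that disagreed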;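 also: run without ouabain in cells lacking the KCC2 cotransporter; slope of fluorescence scaled to its starting value between 10 and 20 s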
Starred values were filed as active, the others as inactive.

Screening Cc1c(Cl)cccc1Nc1ccccc1C(=O)O returned CHT PAM inactive, CHT inh inactive, Cl transport mod 4.6*, Rad51 HR inh 26.0, KCC2 sec1 inconclusive, KCC2 bumet counter 0.0241*, KCC2 secondary2 0.0319, HEK counter1 0.0125*, KCC2 retest ouab inconclusive and HEK counter2 0.0113.
For CCc1ccc(OCC(=O)NNC(=O)CSc2ncnc3sc(C)c(C)c23)cc1 the results were CHT PAM inactive, CHT inh inactive, Cl transport mod 4.48*, Rad51 HR inh -3.1, KCC2 sec1 inconclusive, KCC2 bumet counter 0.0147*, KCC2 secondary2 0.0289, HEK counter1 0.0102*, KCC2 retest ouab inconclusive and HEK counter2 0.00981.
Screening O=C(CNC(=S)NC(=O)c1ccc(Br)o1)c1ccccc1 returned CHT PAM inactive, CHT inh inactive, Cl transport mod 5.66*, KCC2 sec1 0.0138*, KCC2 bumet counter 0.047*, KCC2 secondary2 0.034, HEK counter1 0.0408*, KCC2 retest ouab 0.0374* and HEK counter2 0.0159*.
CC1(OC(=O)CCc2ccccc2)C(=O)C=C2C=C(c3ccc(C#N)cc3)N(C3CC3)C=C2C1=O (stereo not drawn) was read as CHT PAM inactive, CHT inh inactive, Cl transport mod 1.71 and Rad51 HR inh -4.1.
Cn1c(/C=N/O)nc2ccccc21 was read as CHT PAM inactive, CHT inh inactive, Cl transport mod 0.343 and Rad51 HR inh 14.6.
`CC(C)(CNC(=S)NCCc1ccccc1)CNC(=S)NCCc1ccccc1` gave Cl transport mod -5.1*, Rad51 HR inh 3.3, KCC2 sec1 0.00765, KCC2 bumet counter 0.00536, KCC2 secondary2 inconclusive, HEK counter1 0.00576, KCC2 retest ouab 0.0132* and HEK counter2 0.00936.
For S=C(NCCc1ccccc1)NCc1cccs1 the results were CHT PAM inactive, CHT inh inactive, Cl transport mod -4.44*, Rad51 HR inh 8.6, KCC2 sec1 0.0186, KCC2 bumet counter 0.00448, KCC2 secondary2 0.0253*, HEK counter1 0.00702, KCC2 retest ouab 0.014 and HEK counter2 0.00986.
Screening O=C(c1cc(S(=O)(=O)N2CCC3(CC2)OCCO3)ccc1F)N1CCCCC1 returned CHT PAM inactive, CHT inh inactive, Cl transport mod 0.722 and Rad51 HR inh 7.1.
Screening O=C(Nc1ccc(S(=O)(=O)NCc2ccco2)cc1)c1ccc2ccccc2n1 returned CHT PAM inactive, CHT inh inactive, KCC2 sec1 0.00874, KCC2 bumet counter 0.0061, KCC2 secondary2 0.0348, HEK counter1 0.00461, KCC2 retest ouab 0.0195 and HEK counter2 0.0113.
Screening CC1CN(c2nc3c(c(=O)n(C)c(=O)n3C)n2Cc2c(F)cccc2Cl)CC(C)O1 (stereo not drawn) returned CHT PAM inactive, CHT inh inactive, Cl transport mod -0.17 and Rad51 HR inh 4.5.
Cc1ccc2nc(-c3cccc(S(=O)(=O)N4CC(C)OC(C)C4)c3)cn2c1 (stereo not drawn) was read as CHT PAM inactive and CHT inh inactive.
Screening Cc1ccc2oc(-c3ccc(NC(=O)c4ccc5c(c4)OCO5)cc3)nc2c1 returned CHT PAM inactive, CHT inh inactive, Cl transport mod -1.55 and Rad51 HR inh -8.1.
COC(=O)CCC(=O)Nc1cccc2ccccc12 was read as CHT PAM inactive, CHT inh inactive, Cl transport mod -0.0129 and Rad51 HR inh -4.1.
`CC(=O)NCCOC(=O)Nc1cccnc1` gave CHT PAM inactive, CHT inh inactive, Cl transport mod 7.18*, Rad51 HR inh 6.0, KCC2 sec1 0.00592, KCC2 bumet counter 0.00501, KCC2 secondary2 inconclusive, HEK counter1 inconclusive, KCC2 retest ouab 0.0185 and HEK counter2 0.0103.
For COc1ccc(O[C@H]2C=C[C@@H](c3ccccc3)O[C@@H]2COC(=O)CC/C(C)=N/O[C@@H](C)c2cc(-c3c(C)cc(C)cc3C)no2)cc1 the results were Cl transport mod 0.194.
COc1ccc(Cn2nnc3c(C)n[nH]c(=O)c32)cc1 was read as CHT PAM inactive and CHT inh inactive.
O=C(c1coc2ccccc2c1=O)N1CCN(c2cccc(C(F)(F)F)c2)CC1 was read as CHT PAM inactive, CHT inh inactive, Cl transport mod -4.05*, KCC2 sec1 0.0114, KCC2 bumet counter 0.0075, KCC2 secondary2 0.0325, HEK counter1 0.00738, KCC2 retest ouab 0.0217 and HEK counter2 0.0101.
Screening O=c1cc(-c2ccccc2)[nH]n1-c1nc2ccccc2s1 returned CHT PAM inactive, CHT inh inactive, Cl transport mod 14.1*, Rad51 HR inh 3.9, KCC2 sec1 0.0082, KCC2 bumet counter 0.0367*, KCC2 secondary2 inconclusive, HEK counter1 0.025*, KCC2 retest ouab 0.0402* and HEK counter2 0.0166*.
For N=C1C2=C3Sc4ccccc4N3CCCC2=NN1c1cccc(S(=O)(=O)O)c1 the results were CHT PAM inactive, CHT inh inactive, Cl transport mod 0.618 and Rad51 HR inh 8.8.
Screening CCSc1nnc(NC(=O)c2cccs2)s1 returned CHT PAM inactive, CHT inh inactive, Cl transport mod 0.142 and Rad51 HR inh -9.6.
Screening CC(C)CN1C=C2C(=O)C(C)(OC(=O)CCc3ccccc3)C(=O)C=C2C=C1c1ccc(C#N)cc1 (stereo not drawn) returned CHT PAM inactive, CHT inh inactive, Cl transport mod 3.15*, Rad51 HR inh -11.8, KCC2 sec1 0.01, KCC2 bumet counter 0.00642, KCC2 secondary2 0.0358, HEK counter1 0.00763, KCC2 retest ouab 0.0228 and HEK counter2 inconclusive.
Screening CCn1c(/C=C/c2cc[n+](C)cc2)nc2ccccc21 returned CHT PAM inactive and CHT inh inactive.
Cc1ccc(Nc2nnc(SCC(=O)Nc3cccc(S(=O)(=O)NC4=NCCCCC4)c3)s2)c(C)c1 was read as CHT PAM inactive, CHT inh inactive, Cl transport mod 1.3, Rad51 HR inh -8.8, KCC2 sec1 0.00715, KCC2 bumet counter 0.00477, KCC2 secondary2 0.0296, HEK counter1 0.0052*, KCC2 retest ouab 0.0168* and HEK counter2 0.00905.
NCCc1nnc(SCc2ccc(F)cc2)o1 was read as CHT PAM inactive, CHT inh inactive, Cl transport mod -0.0715 and Rad51 HR inh 3.0.
